# Laboratory results taken from ChEMBL document CHEMBL3272092, “Synthesis and antihypertensive activity of 5-thio-2-pyridinecarboxylic acid derivatives” (J Med Chem, 1978).
# Active and inactive are the calls of the source. The rule behind the calls is not given here.
# Assays:
# Rattus norvegicus [1] = experiment: Antihypertensive activity in spontaneous hypertensive rat model assessed as decrease in blood pressure at 100 mg/kg, po administered for 2 to 4 days measured on day 2 to day 4; type: functional
# Procedure, shortened: (§1)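 SHR, 4–6 per drug, were dosed daily by gavage for 2 or 4 consecutive days in 3% cornstarch, 5% PEG-400 and 1 drop Tween 80 per mL. After 1 h acclimation, systolic pressure was read by tail-cuff (inflated to 250 mmHg, then lowered; pulse reemergence), at least three readings, at 1, 2, 3 and 24 h post-dose. The peak fall is scored: +, <20 mm up to >80 mm.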
# Rattus norvegicus [2] = experiment: Antihypertensive activity in spontaneous hypertensive rat model assessed as decrease in blood pressure at 200 mg/kg, po administered for 2 to 4 days measured on day 2 to day 4; type: functional; procedure, shortened: as §1
# Rattus norvegicus [3] = experiment: Toxicity in spontaneous hypertensive rat model assessed as bradycardia at 200 mg/kg, po administered for 2 to 4 days; type: organism-based; design: dose 200 mg/kg, route oral; details: in vivo
# Procedure, shortened: (§2)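 Heart rate in SHR was counted from tail-cuff pressure pulses after 1 h acclimation. Rats (4–6 per drug) were gavaged daily for 2 or 4 days at 100 mg/kg (sometimes 200 mg/kg) in 3% cornstarch, 5% PEG-400 and 1 drop Tween 80 per mL. Recordings were at 1, 2, 3 and 24 h after each dose.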
# Canis familiaris [4] = experiment: Antihypertensive activity in unanesthetized renal hypertensive Mongrel dog model assessed as change in mean blood pressure at 30 mg/kg, po qd measured on day 1; type: functional, Canis lupus familiaris
# Procedure, shortened: (§3)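 Unanesthetized renal hypertensive dogs. Arterial pressure was recorded via a hypodermic needle and polyethylene tubing to a pressure transducer. Drug was given orally once daily as solid in a gelatin capsule. Pressure was determined 1.5, 3, 6 and 24 h after each dose, and the maximum change over each daily monitored session is reported.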
# Canis familiaris [5] = experiment: Antihypertensive activity in unanesthetized renal hypertensive Mongrel dog model assessed as change in mean blood pressure at 30 mg/kg, po qd measured on day 2; type: functional, Canis lupus familiaris; procedure, shortened: as §3
# Canis familiaris [6] = experiment: Antihypertensive activity in unanesthetized renal hypertensive Mongrel dog model assessed as change in mean blood pressure at 30 mg/kg, po qd measured on day 3; type: functional, Canis lupus familiaris; procedure, shortened: as §3
# Canis familiaris [7] = experiment: Toxicity in unanesthetized renal hypertensive Mongrel dog model assessed as change in heart rate at 30 mg/kg, po qd measured on day 1; type: organism-based, Canis lupus familiaris; design: dose 30 mg/kg, route oral; details: in vivo
# Procedure, shortened: (§4)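 Heart rate in unanesthetized renal hypertensive dogs was counted manually from the transducer-recorded arterial pressure trace. Oral dosing was once daily as solid in a gelatin capsule. Readings were at 1.5, 3, 6 and 24 h post-dose, and the maximum change per daily session is reported.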
# Canis familiaris [8] = experiment: Toxicity in unanesthetized renal hypertensive Mongrel dog model assessed as change in heart rate at 30 mg/kg, po qd measured on day 2; type: organism-based, Canis lupus familiaris; design: dose 30 mg/kg, route oral; details: in vivo; procedure, shortened: as §4
# Canis familiaris [9] = experiment: Toxicity in unanesthetized renal hypertensive Mongrel dog model assessed as change in heart rate at 30 mg/kg, po qd measured on day 3; type: organism-based, Canis lupus familiaris; design: dose 30 mg/kg, route oral; details: in vivo; procedure, shortened: as §4
# Squirrel monkey [10] = experiment: Antihypertensive activity in normotensive squirrel monkey model assessed as decrease in systolic blood pressure at 100 mg/kg, po qd measured on day 2 by sphygmomanometry; type: functional, Saimiri sciureus, Artery
# Procedure, shortened: (§5)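 Restrained squirrel monkeys of either sex with tails warmed by infrared lamp. Systolic pressure was measured indirectly with a tail-base occlusion cuff and pulse transducer. Doses were given daily by gavage as a suspension in 3% cornstarch, 5% PEG-400 and 1 drop Tween 80 per 10 mL. Readings were taken 1.5, 3, 5 and 24 h post-dose. Values are the peak change after each dose, analysed by paired t test.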
# Squirrel monkey [11] = experiment: Antihypertensive activity in normotensive squirrel monkey model assessed as decrease in systolic blood pressure at 100 mg/kg, po qd measured on day 1 by sphygmomanometry; type: functional, Saimiri sciureus, Artery; procedure, shortened: as §5
# Squirrel monkey [12] = experiment: Antihypertensive activity in normotensive squirrel monkey model assessed as decrease in systolic blood pressure at 100 mg/kg, po qd measured on day 3 by sphygmomanometry; type: functional, Saimiri sciureus, Artery; procedure, shortened: as §5
# Squirrel monkey [13] = experiment: Toxicity in normotensive squirrel monkey model assessed as change in heart rate at 100 mg/kg, po qd measured on day 2; type: organism-based, Saimiri sciureus; design: dose 100 mg/kg, route oral; details: in vivo
# Procedure, shortened: (§6)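 Heart rate in restrained, tail-warmed squirrel monkeys was counted manually from the tail-cuff pressure record. Daily gavage used a suspension in 3% cornstarch, 5% PEG-400 and 1 drop Tween 80 per 10 mL. Monitoring was at 1.5, 3, 5 and 24 h after each dose, and the peak change per administration is reported. Paired t test.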
# Squirrel monkey [14] = experiment: Toxicity in normotensive squirrel monkey model assessed as change in heart rate at 100 mg/kg, po qd measured on day 1; type: organism-based, Saimiri sciureus; design: dose 100 mg/kg, route oral; details: in vivo; procedure, shortened: as §6
# Squirrel monkey [15] = experiment: Toxicity in normotensive squirrel monkey model assessed as change in heart rate at 100 mg/kg, po qd measured on day 3; type: organism-based, Saimiri sciureus; design: dose 100 mg/kg, route oral; details: in vivo; procedure, shortened: as §6
# Squirrel monkey [16] = experiment: Toxicity in normotensive squirrel monkey model at 100 mg/kg, po qd measured on day 3; type: organism-based, Saimiri sciureus; design: dose 100 mg/kg, route oral; details: in vivo
# Canis familiaris [17] = experiment: Toxicity in unanesthetized renal hypertensive Mongrel dog model assessed as emesis at 30 mg/kg, po qd measured on day 1 to 4; type: organism-based, Canis lupus familiaris; design: dose 30 mg/kg, route oral; details: in vivo
# Canis familiaris [18] = experiment: Antihypertensive activity in unanesthetized renal hypertensive Mongrel dog model assessed as change in mean blood pressure at 60 mg/kg, po qd measured on day 1; type: functional, Canis lupus familiaris
# Procedure, shortened: (§7)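 Conscious renal hypertensive dogs. Blood pressure recorded through a hypodermic needle and tubing to a pressure transducer; heart rate counted by hand. Solid drug given orally once daily in gelatin capsule. Pressures read at 1.5, 3, 6 and 24 h after each dose; maximum changes in pressure and heart rate over each daily session reported.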
# Canis familiaris [19] = experiment: Antihypertensive activity in unanesthetized renal hypertensive Mongrel dog model assessed as change in mean blood pressure at 60 mg/kg, po qd measured on day 2; type: functional, Canis lupus familiaris; procedure, shortened: as §7
# Canis familiaris [20] = experiment: Antihypertensive activity in unanesthetized renal hypertensive Mongrel dog model assessed as change in mean blood pressure at 60 mg/kg, po qd measured on day 3; type: functional, Canis lupus familiaris; procedure, shortened: as §7
# Canis familiaris [21] = experiment: Toxicity in unanesthetized renal hypertensive Mongrel dog model assessed as change in heart rate at 60 mg/kg, po qd measured on day 1; type: organism-based, Canis lupus familiaris; design: dose 60 mg/kg, route oral; details: in vivo; procedure, shortened: as §7
# Canis familiaris [22] = experiment: Toxicity in unanesthetized renal hypertensive Mongrel dog model assessed as change in heart rate at 60 mg/kg, po qd measured on day 2; type: organism-based, Canis lupus familiaris; design: dose 60 mg/kg, route oral; details: in vivo; procedure, shortened: as §7
# Canis familiaris [23] = experiment: Toxicity in unanesthetized renal hypertensive Mongrel dog model assessed as change in heart rate at 60 mg/kg, po qd measured on day 3; type: organism-based, Canis lupus familiaris; design: dose 60 mg/kg, route oral; details: in vivo; procedure, shortened: as §7
# Squirrel monkey [24] = experiment: Antihypertensive activity in normotensive squirrel monkey model assessed as decrease in systolic blood pressure at 30 mg/kg, po qd measured on day 1 by sphygmomanometry; type: functional, Saimiri sciureus, Artery
# Procedure, shortened: (§8)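 Squirrel monkeys of either sex restrained in primate chairs, tails warmed by infrared lamp. Systolic pressure taken indirectly by tail-base occlusion cuff with pulse transducer; heart rate counted by hand from the pressure trace. Daily gavage of a suspension in 3% cornstarch, 5% PEG-400 and 1 drop Tween 80 per 10 mL. Read at 1.5, 3, 5 and 24 h; peak change per dose; paired t test.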
# Squirrel monkey [25] = experiment: Toxicity in normotensive squirrel monkey model assessed as change in heart rate at 30 mg/kg, po qd measured on day 1; type: organism-based, Saimiri sciureus; design: dose 30 mg/kg, route oral; details: in vivo; procedure, shortened: as §8
# Canis familiaris [26] = experiment: Toxicity in unanesthetized renal hypertensive Mongrel dog model assessed as emesis at 60 mg/kg, po qd measured on day 1 to 4; type: organism-based, Canis lupus familiaris; design: dose 60 mg/kg, route oral; details: in vivo
# Squirrel monkey [27] = experiment: Toxicity in normotensive squirrel monkey model assessed as emesis at 30 mg/kg, po qd measured on day 1; type: organism-based, Saimiri sciureus; design: dose 30 mg/kg, route oral; details: in vivo
# Squirrel monkey [28] = experiment: Toxicity in normotensive squirrel monkey model assessed as emesis at 100 mg/kg, po qd measured on day 2; type: organism-based, Saimiri sciureus; design: dose 100 mg/kg, route oral; details: in vivo
# Rattus norvegicus [29] = experiment: Toxicity in spontaneous hypertensive rat model at 100 mg/kg, po administered for 2 to 4 days; type: organism-based; design: dose 100 mg/kg, route oral; details: in vivo
# Rattus norvegicus [30] = experiment: Toxicity in spontaneous hypertensive rat model assessed as effect on heart rate at 100 mg/kg, po administered for 2 to 4 days; type: organism-based; design: dose 100 mg/kg, route oral; details: in vivo; procedure, shortened: as §2
# Rattus norvegicus [31] = experiment: Antihypertensive activity in spontaneous hypertensive rat model assessed as decrease in blood pressure at 30 mg/kg, po administered for 2 to 4 days measured on day 2 to day 4; type: functional
SMILES,Activity (Rattus norvegicus [1]),other results
O=C(O)c1ccc(SCc2cccc(Cl)c2)cn1,>40 mmHg,–
O=C(O)c1ccc(SCc2cccc(C(F)(F)F)c2)cn1,>40 mmHg,Activity (Rattus norvegicus [2]): >80 mmHg; Activity (Rattus norvegicus [3]): Toxic; Activity (Canis familiaris [4]): 12 mmHg; Activity (Canis familiaris [5]): 22 mmHg; Activity (Canis familiaris [6]): 24 mmHg; Activity (Canis familiaris [7]): 5 bpm; Activity (Canis familiaris [8]): 9 bpm; Activity (Canis familiaris [9]): -12 bpm; Activity (Squirrel monkey [10]): -25 mmHg; Activity (Squirrel monkey [11]): -27 mmHg; Activity (Squirrel monkey [12]): -25 mmHg; Activity (Squirrel monkey [13]): -26 bpm; Activity (Squirrel monkey [14]): -40 bpm; Activity (Squirrel monkey [15]): -20 bpm; Activity (Squirrel monkey [16]): Toxic; Activity (Canis familiaris [17]): Non-toxic
CC(Sc1ccc(C(=O)O)nc1)c1cccc(Cl)c1 (stereo unspecified),<20 mmHg,–
O=C(O)c1ccc(SCc2ccccc2)cn1,>40 mmHg,–
O=C([O-])c1ccc(SCc2cccc(Br)c2)cn1.[Na+],>60 mmHg,–
CC(c1cccc(C(F)(F)F)c1)[S+]([O-])c1ccc(C(=O)O)nc1 (stereo unspecified),>20 mmHg,–
O=C([O-])c1ccc(SCc2ccc(Br)cc2)cn1.[Na+],>40 mmHg,–
O=C([O-])c1ccc(SCc2c(Cl)cccc2Cl)cn1.[Na+],<20 mmHg,–
O=C(O)c1ccc(SCc2ccccc2Cl)cn1,<20 mmHg,–
O=C(O)c1ccc(Sc2cccc(Cl)c2)cn1,>20 mmHg,–
N#Cc1cccc(CSc2ccc(C(=O)[O-])nc2)c1.[Na+],>20 mmHg,–
CC(Sc1ccc(C(=O)O)nc1)c1cccc(C(F)(F)F)c1 (stereo unspecified),>40 mmHg,–
O=C(O)c1ccc(SCc2cccc(F)c2)cn1,>20 mmHg,–
O=C(O)c1ccc([S+]([O-])Cc2ccc(Cl)cc2)cn1 (stereo unspecified),>20 mmHg,–
CCCC(Sc1ccc(C(=O)O)nc1)c1cccc(C(F)(F)F)c1 (stereo unspecified),>20 mmHg,–
Cc1cccc(CSc2ccc(C(=O)O)nc2)c1,<20 mmHg,–
O=C([O-])c1ccc([S+]([O-])Cc2cccc(Br)c2)cn1.[Na+] (stereo unspecified),>20 mmHg,–
CCCCc1ccc(C(=O)O)nc1 [FUSARIC ACID],>60 mmHg,Activity (Canis familiaris [18]): -50 mmHg; Activity (Canis familiaris [19]): -45 mmHg; Activity (Canis familiaris [20]): -30 mmHg; Activity (Canis familiaris [21]): 32 bpm; Activity (Canis familiaris [22]): 35 bpm; Activity (Canis familiaris [23]): 33 bpm; Activity (Squirrel monkey [24]): -28 mmHg; Activity (Squirrel monkey [10]): -53 mmHg; Activity (Squirrel monkey [25]): -20 bpm; Activity (Squirrel monkey [13]): 10 bpm; Activity (Canis familiaris [26]): Toxic; Activity (Squirrel monkey [27]): Non-toxic; Activity (Squirrel monkey [28]): Non-toxic

SMILES,Activity (Rattus norvegicus [1]),other results
O=C(O)c1ccc(SCCCc2ccccc2)cn1,>20 mmHg,–
O=C([O-])c1ccc([S+]([O-])CCCc2ccccc2)cn1.[Na+] (stereo unspecified),<20 mmHg,–
O=C([O-])c1ccc(SCc2ccc(Cl)c(Cl)c2)cn1.[Na+],<20 mmHg,–
O=C(O)c1ccc(SCc2ccc(Cl)cc2)cn1,>40 mmHg,–
O=C(O)c1ccc(SCCc2ccccc2)cn1,–,Activity (Rattus norvegicus [29]): Toxic
O=C(O)c1ccc(SCCCCl)cn1,>20 mmHg,–
O=C([O-])c1ccc(S(=O)(=O)Cc2cccc(C(F)(F)F)c2)cn1.[Na+],<20 mmHg,–
CCCCSc1ccc(C(=O)O)nc1,>20 mmHg,Activity (Rattus norvegicus [30]): Non-toxic
O=C([O-])c1ccc([S+]([O-])Cc2ccc(Cl)cc2Cl)cn1.[Na+] (stereo unspecified),>20 mmHg,–
COc1cccc(C[S+]([O-])c2ccc(C(=O)O)nc2)c1 (stereo unspecified),<20 mmHg,–
COc1ccc(CSc2ccc(C(=O)[O-])nc2)cc1.[Na+],<20 mmHg,–
Cc1ccc(CSc2ccc(C(=O)[O-])nc2)cc1.[Na+],<20 mmHg,–
O=C([O-])c1ccc(Sc2ccc(Cl)cc2)cn1.[Na+],–,Activity (Rattus norvegicus [31]): <20 mmHg; Activity (Rattus norvegicus [29]): Toxic
O=C(O)c1ccc([S+]([O-])c2ccc(Cl)cc2)cn1 (stereo unspecified),<20 mmHg,–
COc1ccc(C[S+]([O-])c2ccc(C(=O)O)nc2)cc1 (stereo unspecified),>20 mmHg,–
O=C([O-])c1ccc(SCc2ccc(F)cc2)cn1.[Na+],>20 mmHg,–
CCCCS(=O)(=O)c1ccc(C(=O)O)nc1,inactive,–
